These results are taken from ChEMBL document CHEMBL3352210, “Aurones as histone deacetylase inhibitors: identification of key features” (Bioorg Med Chem Lett, 2014).

Calls of active or inactive are those of the source. The rule behind the calls is not given here.

In data set [1] the target is Histone deacetylase. The data set can be described thus: Inhibition of HDAC in human HeLa cell extract after 15 mins by fluorescence assay. It counts as protein assay.
Data set [2] can be described thus: Cytotoxicity against human MeT-5A cells after 16 hrs by luciferase reporter gene assay. The data set is classed as cell-based.
Data set [3] has as its target T1, Histone deacetylase (Homo sapiens) (UniProt Q13547+O15379+Q9UBN7+Q92769+Q9UQL6+Q8WUI4+Q9BY41+Q96DB2+P56524+Q9UKV0+Q969S8). The data set can be described thus: Inhibition of HDAC in human HeLa cell extract at 100 uM after 15 mins by fluorescence assay. The data set is classed as protein assay.
A short description of data set [4]: Cytotoxicity against human MCF7 cells assessed as cell viability at 15 uM after 72 hrs by Celltitre-glo assay. The data set is classed as cell-based. The settings on record: read-out: Activity.
Data set [5] concerns the target Histone deacetylase 1 (Homo sapiens, UniProt Q13547). Kind of data set: Inhibition of HDAC1 (unknown origin) after 15 mins by fluorescence assay.
For data set [6], the target named is T2, Retinoic acid receptor beta (Homo sapiens) (UniProt P10826).
T2 sequence (whole entry): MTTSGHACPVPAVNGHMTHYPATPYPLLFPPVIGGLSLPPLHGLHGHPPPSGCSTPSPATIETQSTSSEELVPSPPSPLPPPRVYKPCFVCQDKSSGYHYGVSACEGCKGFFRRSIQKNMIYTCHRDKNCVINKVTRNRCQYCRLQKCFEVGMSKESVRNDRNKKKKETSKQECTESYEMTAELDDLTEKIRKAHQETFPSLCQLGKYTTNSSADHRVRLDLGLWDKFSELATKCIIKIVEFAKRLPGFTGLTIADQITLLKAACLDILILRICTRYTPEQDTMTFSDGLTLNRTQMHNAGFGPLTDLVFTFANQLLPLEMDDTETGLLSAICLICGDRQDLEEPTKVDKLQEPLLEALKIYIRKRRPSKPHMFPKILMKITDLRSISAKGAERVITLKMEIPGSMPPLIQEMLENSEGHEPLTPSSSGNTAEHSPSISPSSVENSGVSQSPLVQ
Kind of data set: Inhibition of RAR-beta (unknown origin) assessed as change in DNA methylation. In short, it runs like this: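 DNA methylation changes assessed by specific PCR for RARb.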

Data set [7] addresses T1, Histone deacetylase (Homo sapiens). Kind of data set: Inhibition of HDAC in human MeT-5A cells assessed as hisone H3 acetylation after 16 hrs by BRET assay. The data set is classed as cell-based. The procedure, abridged:
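MeT-5A cells transfected with phRluc-C1-BrD and pEYFP-C1 histone H3, then exposed 16 h to increasing doses; BRET signal read as measure of histone H3 acetylation (rise in signal = more acetylation). SAHA used as positive control. Means ± SEM of three independent experiments.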

Data set [8] has as its target Histone deacetylase 2 (Homo sapiens, UniProt Q92769). Kind of data set: Inhibition of HDAC2 (unknown origin) after 15 mins by fluorescence assay.
Data set [9] in a line: Cytotoxicity against human HepG2 cells assessed as cell viability at 15 uM after 72 hrs by Celltitre-glo assay. It counts as cell-based. Particulars: read-out: Activity.
For data set [10], the target named is T3, Protein deacetylase HDAC6 (Homo sapiens, UniProt Q9UBN7).
T3 sequence (Q9UBN7 whole entry): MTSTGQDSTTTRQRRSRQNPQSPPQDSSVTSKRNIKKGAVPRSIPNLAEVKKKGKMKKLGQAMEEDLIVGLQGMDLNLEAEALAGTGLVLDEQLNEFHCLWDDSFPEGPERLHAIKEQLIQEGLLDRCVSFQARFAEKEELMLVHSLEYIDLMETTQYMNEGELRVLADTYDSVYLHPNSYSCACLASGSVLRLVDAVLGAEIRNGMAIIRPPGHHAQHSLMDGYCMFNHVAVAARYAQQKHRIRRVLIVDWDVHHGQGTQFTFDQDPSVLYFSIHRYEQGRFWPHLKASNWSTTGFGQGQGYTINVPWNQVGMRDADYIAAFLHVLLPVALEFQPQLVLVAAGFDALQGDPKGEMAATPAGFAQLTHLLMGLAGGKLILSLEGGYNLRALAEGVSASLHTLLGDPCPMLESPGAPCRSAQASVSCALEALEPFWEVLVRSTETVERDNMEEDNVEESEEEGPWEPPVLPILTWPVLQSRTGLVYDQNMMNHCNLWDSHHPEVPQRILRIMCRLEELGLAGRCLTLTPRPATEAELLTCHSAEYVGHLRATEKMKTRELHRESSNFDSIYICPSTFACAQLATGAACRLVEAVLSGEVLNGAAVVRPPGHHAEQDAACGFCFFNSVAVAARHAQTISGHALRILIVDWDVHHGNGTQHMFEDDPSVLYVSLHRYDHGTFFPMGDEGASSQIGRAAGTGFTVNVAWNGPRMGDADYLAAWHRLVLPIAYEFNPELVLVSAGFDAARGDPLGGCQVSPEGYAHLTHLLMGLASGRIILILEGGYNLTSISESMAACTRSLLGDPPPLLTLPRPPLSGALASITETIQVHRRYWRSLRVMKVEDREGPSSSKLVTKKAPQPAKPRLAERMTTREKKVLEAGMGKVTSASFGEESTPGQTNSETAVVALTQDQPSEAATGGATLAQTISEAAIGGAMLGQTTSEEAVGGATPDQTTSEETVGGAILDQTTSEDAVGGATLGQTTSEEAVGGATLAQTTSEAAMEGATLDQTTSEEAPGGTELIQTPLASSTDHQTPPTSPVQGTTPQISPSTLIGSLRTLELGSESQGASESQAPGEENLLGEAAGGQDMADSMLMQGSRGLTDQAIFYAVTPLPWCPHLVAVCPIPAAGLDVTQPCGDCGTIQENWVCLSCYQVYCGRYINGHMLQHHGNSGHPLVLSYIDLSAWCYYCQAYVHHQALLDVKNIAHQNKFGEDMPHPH
Kind of data set: Inhibition of HDAC6 (unknown origin) after 15 mins by fluorescence assay.

Data set [11] addresses T4, NAD-dependent protein deacetylase sirtuin-2 (Homo sapiens) (UniProt Q8IXJ6).
T4 sequence (whole entry): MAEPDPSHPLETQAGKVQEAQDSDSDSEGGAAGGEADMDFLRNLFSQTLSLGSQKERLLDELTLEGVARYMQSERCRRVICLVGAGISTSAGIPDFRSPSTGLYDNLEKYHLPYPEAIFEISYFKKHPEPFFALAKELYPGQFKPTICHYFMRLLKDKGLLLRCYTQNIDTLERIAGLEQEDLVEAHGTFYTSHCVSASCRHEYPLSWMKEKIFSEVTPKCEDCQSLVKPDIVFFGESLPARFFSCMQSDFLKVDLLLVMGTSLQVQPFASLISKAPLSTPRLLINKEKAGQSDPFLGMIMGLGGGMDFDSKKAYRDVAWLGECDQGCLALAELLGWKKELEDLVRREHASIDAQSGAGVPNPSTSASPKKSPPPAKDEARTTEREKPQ
The data set can be described thus: Modulation of sirtuin 2 (unknown origin) by thermal shift assay. The procedure, abridged: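 Sirtuin 2 modulation tested by thermal shift assay.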

Chain of Histone deacetylase 2 (Q92769 whole entry): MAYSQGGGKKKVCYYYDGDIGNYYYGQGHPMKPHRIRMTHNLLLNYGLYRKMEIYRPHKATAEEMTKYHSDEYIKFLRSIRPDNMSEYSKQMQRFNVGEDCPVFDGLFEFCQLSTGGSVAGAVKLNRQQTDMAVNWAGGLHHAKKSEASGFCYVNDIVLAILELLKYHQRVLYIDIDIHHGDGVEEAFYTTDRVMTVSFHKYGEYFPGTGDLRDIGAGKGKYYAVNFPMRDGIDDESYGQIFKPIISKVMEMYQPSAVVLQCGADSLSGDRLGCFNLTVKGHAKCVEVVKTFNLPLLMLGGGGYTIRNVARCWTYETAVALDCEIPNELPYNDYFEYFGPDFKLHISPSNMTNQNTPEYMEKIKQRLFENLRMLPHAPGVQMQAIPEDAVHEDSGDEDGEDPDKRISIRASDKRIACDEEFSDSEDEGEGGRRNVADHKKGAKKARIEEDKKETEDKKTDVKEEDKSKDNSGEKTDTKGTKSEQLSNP
Chain of Histone deacetylase 1 (Q13547 whole entry): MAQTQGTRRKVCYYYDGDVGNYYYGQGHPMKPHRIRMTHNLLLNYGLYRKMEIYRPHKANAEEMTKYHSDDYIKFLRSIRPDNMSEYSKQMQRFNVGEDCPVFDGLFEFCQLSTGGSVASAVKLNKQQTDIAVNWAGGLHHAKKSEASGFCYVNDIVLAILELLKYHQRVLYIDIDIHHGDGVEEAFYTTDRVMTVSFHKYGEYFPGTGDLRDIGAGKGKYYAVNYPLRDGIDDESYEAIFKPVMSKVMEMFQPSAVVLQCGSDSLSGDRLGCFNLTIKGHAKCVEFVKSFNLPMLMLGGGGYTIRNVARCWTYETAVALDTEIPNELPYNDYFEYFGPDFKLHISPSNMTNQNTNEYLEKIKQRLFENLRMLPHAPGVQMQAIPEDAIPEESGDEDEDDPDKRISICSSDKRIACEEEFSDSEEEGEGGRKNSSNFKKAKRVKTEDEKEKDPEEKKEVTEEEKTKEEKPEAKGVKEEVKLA

For the compound `O=C1/C(=C/c2ccc(O)c(O)c2)Oc2ccccc21`, the IC50 in [1] was 8.2 µM; in [5] it was 11.4 µM; in [8], 5.1 µM; in [10] it was 26.9 µM. Moreover, the Activity entry in data set [2] is listed as “Dose-dependent effect”. Further, the inhibition in data set [3] is 100%; in data set [7] it was “Dose-dependent effect”. For the same compound, the viability at 72 h, 15 µM in data set [4] was 95%; in data set [9], 114%. Moreover, the inhibition entry in [6] and in data set [11] was “inactive” in each case.
`O=C1/C(=C/c2cccc(O)c2O)Oc2ccccc21`: the IC50 in [1] was found to be 18.6 µM; in data set [5], 21 µM; in data set [8] it was 16.4 µM; in data set [10], 26.9 µM. Moreover, the Activity result in data set [2] is listed as “Dose-dependent effect”. Further, the inhibition in data set [3] was 98%; in data set [7], “Dose-dependent effect”. Besides, the results for the viability at 72 h, 15 µM in data set [4] and in data set [9] were 109% and 113%, respectively. Also, the inhibition entry in data set [6] and in data set [11] was “inactive” each time.
Regarding `O=C1/C(=C/c2ccc(O)cc2)Oc2ccccc21`, the IC50 in data set [1] stood at 12.6 µM; in data set [5] it was 129 µM; in [8], 100 µM; in data set [10] it was 136 µM. Further, the Activity entry in data set [2] is on record as “Dose-dependent effect”. In addition, the inhibition in [3] is 100%; in [7], “Dose-dependent effect”. In addition, the viability at 72 h, 15 µM in [4] turned out to be 79%; in data set [9] it was 100%. The inhibition result in [6] and in [11] was “inactive” in each case.
On to `O=C1/C(=C/c2ccc(O)c(O)c2)Oc2cc(O)cc(O)c21` [AUREUSIDIN], for which the IC50 amounted to 18.5 µM in data set [1], 38 µM in data set [5], 38.9 µM in [8] and 48.5 µM in data set [10]. Besides, the Activity result in data set [2] is listed as “Dose-dependent effect”. Besides, the inhibition is 100% in data set [3] and “Dose-dependent effect” in [7]. Moreover, the viability at 72 h, 15 µM in data set [4] turned out to be 102%; in data set [9] it was 116%. The inhibition entry in data set [6] and in data set [11] was “inactive” in each case.
